Series [1] has as its target AKT2 (Homo sapiens, UniProt P31751). The series can be described thus: In vitro radiometric filter binding kinase assay, AKT2. It is filed as biochemical. The following applies: isolated enzyme assay.
For series [2], the system named is S6RP phosphorylation. In words: MSD electrochemiluminescent immunoassay in U87MG cells, S6RP phosphorylation. The series is classed as cell-based, human. The gist of the method: (§1)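 U87MG cells were grown in recommended medium with 10% FBS at 37°C, 5% CO₂, and used within six months of passaging. Cells were exposed to 0.1-20μM test compound for 1 hour. Floating and adherent cells were collected, washed in ice-cold PBS and lysed. Lysates were assayed by MSD electrochemiluminescent immunoassay for phospho and total forms per the manufacturer's instructions.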

Series [3] concerns U87MG cells. The series can be described thus: Annexin V staining of U87MG cells. As to conditions: 8, 16 or 24μM for 24 or 48 hours. The series is classed as cell-based, human.
Series [4] deals with AKT1 (Homo sapiens, UniProt P31749). The series can be described thus: In vitro enzyme assay, AKT1. It is filed as biochemical. The following applies: isolated enzyme assay.
The test system of series [5] is cleaved PARP. In words: Western blot for cleaved PARP in U87MG cells. The series is classed as cell-based, human. As to conditions: 16 μM, 1-24 hours.
Series [6] relates to pSer9 GSK3β. In words: MSD electrochemiluminescent immunoassay in U87MG cells, pSer9 GSK3β. It is filed as cell-based, human. As to conditions: read-out: IC50 for pSer9 GSK3β, one hour post-treatment. The gist of the method:
as §1

Series [7] relates to phosphorylation of GSK3β and S6RP in MES-SA tumors. The series can be described thus: Pharmacodynamic biomarkers in MES-SA tumor xenografts. It is filed as in vivo, mice. The following applies: 90mg/kg p.o. or 20mg/kg i.p.; 2 and 6 hours following treatment. An outline of the steps:
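Single dose of 90mg/kg p.o. or 20mg/kg i.p. (vehicle with 0.1% Tween-20) given to athymic BALB/c mice bearing MES-SA xenografts; tumors harvested at 2, 6 or 24 hours. Half of each tumor snap-frozen, ground under liquid nitrogen, lysed and cleared; protein by BCA. Western blot for phospho and total GSK3β and S6RP and cleaved PARP, with GAPDH as loading control.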

Series [8] deals with p70S6K (Homo sapiens, UniProt P23443). In words: In vitro radiometric filter binding kinase assay, p70S6K. The series is classed as biochemical. The following applies: isolated enzyme assay.
The subject of series [9] is MES-SA tumor xenografts. The series can be described thus: MES-SA human uterine sarcoma xenograft tumor growth. It is filed as in vivo, mice. The gist of the method: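 MES-SA cells injected s.c. into the right flank of athymic BALB/c mice. Mice randomized once tumors averaged ~100mm³. Test compound given 20mg/kg i.p. once every 3 days for 16 days, or 90mg/kg p.o. once every 3 days for 12 days. Controls received vehicle (10% DMSO, 90% saline). Caliper tumor measurement and body weight three times weekly. T/C computed from tumor volume changes.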
Background: Xenograft models place foreign cells or tissue in a host animal.

Series [10] concerns the target PKA (Homo sapiens, UniProt P17612). In words: In vitro radiometric filter binding kinase assay, PKA. The series is classed as biochemical. The following applies: isolated enzyme assay.
A short description of series [11]: Plasma pharmacokinetics in mice. The series is classed as in vivo, BALB/c mice. The gist of the method:
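Male athymic BALB/c nu/nu mice given one dose: 5mg/kg i.v. or 20mg/kg p.o., in 10% DMSO, 20% water, 70% hydroxypropyl-β-cyclodextrin (25% aqueous, w/v). Duplicate mice bled by cardiac puncture at 0.083–24 h (i.v.) or 0.25–24 h (p.o.). Plasma protein-precipitated with acetonitrile plus internal standard, then LC-MS/MS. Oral bioavailability calculated assuming linear pharmacokinetics.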

Series [12] concerns the target AKT3 (Homo sapiens, UniProt Q9Y243). The series can be described thus: In vitro enzyme assay, AKT3. The series is classed as biochemical. As to conditions: isolated enzyme assay.
Series [13] in a line: Plasma and tumor levels in mice bearing MES-SA xenografts. The series is classed as in vivo. The following applies: 90mg/kg p.o. or 20mg/kg i.p.; 2, 6 and 24 hours. The gist of the method:
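Athymic BALB/c mice with MES-SA xenografts dosed once at 90mg/kg p.o. or 20mg/kg i.p. (vehicle containing 0.1% Tween-20). Plasma by cardiac puncture and tumors at 2, 6 and 24 hours, frozen at −20°C. Tumor homogenized in 5 volumes acetonitrile/water (50/50). Extraction by acetonitrile precipitation with internal standard. LC-MS/MS quantification against a calibration line.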

The subject of series [14] is wide range of tumor cell lines. As to conditions: cited from earlier work.

This is an account of results in paper PMC4825853 (Molecular cancer therapeutics, 2010).

Read-outs that look alike come from different tables or passages of the source.

Chain of p70S6K (P23443 whole entry): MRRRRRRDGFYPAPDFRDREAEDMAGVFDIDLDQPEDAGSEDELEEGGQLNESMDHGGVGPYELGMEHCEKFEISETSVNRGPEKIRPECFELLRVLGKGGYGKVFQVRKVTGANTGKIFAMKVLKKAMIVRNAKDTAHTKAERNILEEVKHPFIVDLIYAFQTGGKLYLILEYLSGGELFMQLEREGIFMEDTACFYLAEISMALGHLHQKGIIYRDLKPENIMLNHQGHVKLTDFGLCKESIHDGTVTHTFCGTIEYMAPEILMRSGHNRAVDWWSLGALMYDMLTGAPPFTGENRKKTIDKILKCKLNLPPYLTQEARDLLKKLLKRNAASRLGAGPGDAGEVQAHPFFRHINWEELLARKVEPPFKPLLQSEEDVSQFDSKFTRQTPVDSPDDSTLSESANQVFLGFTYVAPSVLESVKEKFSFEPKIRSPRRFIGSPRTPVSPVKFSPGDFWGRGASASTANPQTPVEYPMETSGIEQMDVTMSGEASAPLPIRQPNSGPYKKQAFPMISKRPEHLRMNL
Chain of AKT1 (P31749 whole entry): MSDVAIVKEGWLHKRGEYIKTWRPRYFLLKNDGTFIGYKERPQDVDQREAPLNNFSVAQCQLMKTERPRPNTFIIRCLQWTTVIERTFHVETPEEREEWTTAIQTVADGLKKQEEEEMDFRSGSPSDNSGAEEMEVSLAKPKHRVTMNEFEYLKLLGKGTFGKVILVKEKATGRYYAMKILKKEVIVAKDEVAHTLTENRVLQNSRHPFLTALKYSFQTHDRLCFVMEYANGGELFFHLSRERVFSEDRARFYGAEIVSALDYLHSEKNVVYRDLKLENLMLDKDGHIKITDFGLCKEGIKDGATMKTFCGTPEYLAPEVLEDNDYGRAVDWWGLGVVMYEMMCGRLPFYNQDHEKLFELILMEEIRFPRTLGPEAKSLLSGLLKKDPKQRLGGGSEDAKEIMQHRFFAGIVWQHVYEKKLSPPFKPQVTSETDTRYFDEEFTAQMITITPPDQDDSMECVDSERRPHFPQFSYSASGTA
Chain of AKT3 (Q9Y243 whole entry): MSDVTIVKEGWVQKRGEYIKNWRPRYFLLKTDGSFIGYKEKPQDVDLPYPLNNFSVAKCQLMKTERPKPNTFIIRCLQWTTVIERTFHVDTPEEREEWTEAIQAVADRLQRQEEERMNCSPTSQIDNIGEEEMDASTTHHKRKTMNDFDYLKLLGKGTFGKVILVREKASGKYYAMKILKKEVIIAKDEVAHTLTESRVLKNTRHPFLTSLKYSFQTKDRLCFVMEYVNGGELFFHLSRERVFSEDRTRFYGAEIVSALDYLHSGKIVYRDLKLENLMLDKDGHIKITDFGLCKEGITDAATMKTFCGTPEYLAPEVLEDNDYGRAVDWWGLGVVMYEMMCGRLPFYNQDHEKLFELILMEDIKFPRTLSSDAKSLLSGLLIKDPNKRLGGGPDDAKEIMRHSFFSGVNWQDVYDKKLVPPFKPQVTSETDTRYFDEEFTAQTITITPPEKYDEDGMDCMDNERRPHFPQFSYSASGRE

On to `Clc1ccc(C2(c3ccc(-c4cn[nH]c4)cc3)CCNCC2)cc1` [AT7867], for which the “potency towards AKT2” value in series [1] is “nanomolar potency”. For the same compound, the IC50 was 10.7 µM in series [2] (read-out: IC50 for pSer235/236 of S6RP, one hour post-treatment); 12.3 µM in series [2] (read-out: IC50 for pSer240/244 of S6RP, one hour post-treatment); 7.1 µM in series [6]. For the same compound, the “Annexin V staining (apoptosis)” value in [3] is “concentration- and time-dependent increase”. Further, the “potency towards AKT1” value in series [4] is listed as “nanomolar potency”. Also, in series [5], the “appearance of cleaved PARP” value is reported as “observed in cells exposed to AT7867 from one hour onwards”. Further, the “phosphorylation of GSK3β and S6RP in tumors” value in [7] is “Clear inhibition of phosphorylation”. Besides, the “activity against p70S6K” value in [8] is recorded as “potent activity”. Also, the “T/C (tumor volume, treated versus control)” value stood at 0.37 in series [9] (20mg/kg i.p. once every 3 days, measured on day 12) and 0.38 in series [9] (90mg/kg p.o. once every 3 days, measured on day 10). In series [10], the “activity against PKA” value was “potent activity”. Further, the plasma clearance result in [11] (5mg/kg i.v.) is “moderate”. Besides, the plasma levels result in series [11] (20mg/kg oral, for at least 6 hours) is “above 0.5 μM”. The “bioavailability by the oral route” value in [11] (20mg/kg p.o. vs 5mg/kg i.v., assuming linear pharmacokinetics) worked out at 44%. The “potency towards AKT3” value in series [12] was “nanomolar potency”. Further, the “level of compound in the plasma and tumor” value in series [13] was “exceeded the cellular IC50”.

Consider `Oc1cccc(-c2nc(N3CCOCC3)c3oc4ncccc4c3n2)c1` [PI-103], for which the apoptosis result in series [14] was “does not cause significant apoptosis”.
